Consider five compounds from ChEMBL document CHEMBL1126647, “Fluorine-18-labeled progestin ketals: synthesis and target tissue uptake selectivity of potential imaging agents for receptor-positive breast tumors” (J Med Chem, 1993).

A word on the logP: it is a log measure of how a compound divides between an organic and an aqueous phase. High values mean a more lipophilic compound, low ones a more hydrophilic compound.

The target of series [1] is T1, Progesterone receptor (Rattus norvegicus) (UniProt Q63449).
T1 sequence (whole entry): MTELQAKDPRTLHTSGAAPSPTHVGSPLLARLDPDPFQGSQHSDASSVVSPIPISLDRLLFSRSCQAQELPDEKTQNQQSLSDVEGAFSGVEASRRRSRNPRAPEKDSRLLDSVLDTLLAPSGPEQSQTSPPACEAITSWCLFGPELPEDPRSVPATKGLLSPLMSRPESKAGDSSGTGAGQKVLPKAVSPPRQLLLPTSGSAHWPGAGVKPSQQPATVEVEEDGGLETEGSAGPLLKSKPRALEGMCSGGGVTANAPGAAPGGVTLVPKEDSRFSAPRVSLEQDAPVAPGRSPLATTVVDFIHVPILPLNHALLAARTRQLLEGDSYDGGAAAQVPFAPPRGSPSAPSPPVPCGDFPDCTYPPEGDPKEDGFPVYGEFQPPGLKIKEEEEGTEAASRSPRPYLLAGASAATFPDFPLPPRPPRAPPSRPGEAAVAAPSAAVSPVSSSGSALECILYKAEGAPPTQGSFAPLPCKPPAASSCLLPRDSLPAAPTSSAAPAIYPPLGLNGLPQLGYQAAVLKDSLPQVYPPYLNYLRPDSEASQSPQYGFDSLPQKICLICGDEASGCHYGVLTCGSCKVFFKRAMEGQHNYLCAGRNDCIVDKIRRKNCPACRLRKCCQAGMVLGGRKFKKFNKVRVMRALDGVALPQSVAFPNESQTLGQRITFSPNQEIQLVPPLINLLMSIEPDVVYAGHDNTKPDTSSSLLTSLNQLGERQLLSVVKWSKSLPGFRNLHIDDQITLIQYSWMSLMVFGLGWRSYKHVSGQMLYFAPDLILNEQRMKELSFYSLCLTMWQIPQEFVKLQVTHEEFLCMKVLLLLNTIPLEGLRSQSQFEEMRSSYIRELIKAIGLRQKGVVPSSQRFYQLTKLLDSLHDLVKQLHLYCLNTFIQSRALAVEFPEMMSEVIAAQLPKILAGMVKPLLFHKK
The series can be described thus: Relative binding affinity for progesterone receptor compared to R5020.

Series [2] in a line: Partition coefficient (logP). It counts as physicochemical. The conditions noted are these: octanol/water. In short, it runs like this:
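Octanol/water partition measured as log P by the Minick method. For some reference progestins, log P was also measured by shake flask.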

Series [3] deals with T1, Progesterone receptor (Rattus norvegicus). Nature of the series: Tissue distribution in uterus/muscle 1 hr after [18F]4 injection into estrogen-primed immature rats at normal dose. It counts as functional, tissue-based. In short, it runs like this: (§1)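 Female Sprague-Dawley rats, 23 days old, primed with estradiol 5 μg s.c. in 20% ethanol/sunflower oil on two days and used 24 h later. Under ether, they received 51 μCi tracer (30 Ci/mmol) iv via the tail vein in 0.1 mL 10% ethanol/saline. Killed by decapitation at 1 h; tissues weighed and gamma-counted. Results as %ID/g or tissue ratios, mean ± SD, n = 5.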

Series [4] has the same target. Nature of the series: Tissue distribution in muscle 1 hr after [18F]4 injection into estrogen-primed immature rats at normal dose. The format is functional, tissue-based. In short, it runs like this: as §1
Series [5] shares this target. Nature of the series: Tissue distribution in uterus 1 hr after [18F]4 injection into estrogen-primed immature rats at normal dose. It counts as functional, tissue-based. In short, it runs like this:
as §1

Series [6] has as its target T2, Mineralocorticoid receptor (Rattus norvegicus) (UniProt P22199).
T2 sequence (whole entry): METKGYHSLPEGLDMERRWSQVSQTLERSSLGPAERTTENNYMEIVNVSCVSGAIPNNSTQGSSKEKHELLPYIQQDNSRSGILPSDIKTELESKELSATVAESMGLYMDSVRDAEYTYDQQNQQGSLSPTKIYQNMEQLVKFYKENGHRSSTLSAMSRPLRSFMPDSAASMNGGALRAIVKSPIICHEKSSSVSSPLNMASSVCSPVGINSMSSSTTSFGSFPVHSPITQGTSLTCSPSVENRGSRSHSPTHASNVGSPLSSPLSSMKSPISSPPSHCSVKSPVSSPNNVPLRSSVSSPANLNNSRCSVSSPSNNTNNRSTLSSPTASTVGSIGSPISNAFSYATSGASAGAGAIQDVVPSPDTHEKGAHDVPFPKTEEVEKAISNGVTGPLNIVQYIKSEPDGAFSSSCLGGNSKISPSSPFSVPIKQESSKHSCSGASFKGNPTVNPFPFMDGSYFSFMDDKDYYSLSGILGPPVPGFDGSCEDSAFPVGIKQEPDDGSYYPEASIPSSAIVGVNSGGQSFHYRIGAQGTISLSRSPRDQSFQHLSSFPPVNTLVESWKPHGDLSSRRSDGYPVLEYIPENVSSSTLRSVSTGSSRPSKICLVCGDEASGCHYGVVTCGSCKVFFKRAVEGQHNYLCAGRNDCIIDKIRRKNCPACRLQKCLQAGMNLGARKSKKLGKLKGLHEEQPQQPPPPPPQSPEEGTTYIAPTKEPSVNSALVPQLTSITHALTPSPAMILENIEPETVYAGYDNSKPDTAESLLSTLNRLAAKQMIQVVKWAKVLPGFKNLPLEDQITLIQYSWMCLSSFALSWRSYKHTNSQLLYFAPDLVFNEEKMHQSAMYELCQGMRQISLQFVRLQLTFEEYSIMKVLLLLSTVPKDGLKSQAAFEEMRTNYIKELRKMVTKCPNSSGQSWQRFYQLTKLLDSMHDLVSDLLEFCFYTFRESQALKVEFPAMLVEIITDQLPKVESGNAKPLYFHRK
Nature of the series: Relative binding affinity (RBA) for mineralocorticoid receptor compared to aldosterone.

The target in series [7] is T1, Progesterone receptor (Rattus norvegicus). The series can be described thus: Tissue distribution in kidney 1 hr after [18F]4 injection into estrogen-primed immature rats at normal dose. It counts as functional, tissue-based. In short, it runs like this:
as §1

In the case of `CC(=O)[C@H]1CC[C@H]2[C@@H]3CCC4=CC(=O)CC[C@]4(C)[C@H]3CC[C@]12C`, the relative binding affinity (RBA) in series [1] is 13.
In the case of `C[C@]1(c2ccc(F)cc2)O[C@@H]2CC3C4CCC5=CC(=O)CC[C@@H]5C4CC[C@]3(C)[C@]2(C(=O)CO)O1` (stereo partly specified), in series [1], the relative binding affinity (RBA) amounted to 1.3. Besides, the logP in series [2] was 4.84.
As to `CC[C@@H]1C[C@H]2[C@@H]3CCC4=CC(=O)CC[C@@H]4[C@H]3CC[C@]2(C)[C@H]1C(=O)CF`, the relative binding affinity (RBA) amounted to 700 in series [1] and 3.2 in series [6]. Moreover, the Injected dose/g came to 16% in series [3], 0.42% in series [4], 6.43% in series [5] and 1.05% in series [7]. Further, the logP in series [2] was 4.66.
For the compound `CCC(=O)[C@@]1(C)CC[C@H]2[C@@H]3CCC4=CC(=O)CCC4=C3CC[C@@]21C` [PROMEGESTONE], the relative binding affinity (RBA) in series [1] came to 100; in series [6], 0.93. The compound further had a logP in series [2] of 4.05.
As for `CC[C@@H]1C[C@H]2[C@@H]3CCC4=CC(=O)CC[C@@H]4[C@H]3CC[C@]2(C)[C@H]1C(=O)CO`, the relative binding affinity (RBA) in series [1] is 200; in series [6], 0.92. Besides, the logP in series [2] stood at 4.01.
